≈ marks a conversion by molar mass, not a printed value. Calls of active or inactive are those of the source. The rule behind the calls is not given here.
Columns and labels:
Staphylococcus aureus [1] = assay: Antibiofilm activity against methicillin-resistant Staphylococcus aureus isolate 2 assessed as biofilm eradication incubated for 24 hrs by CBD assay; format: functional
Method in brief: (§1)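 Calgary Biofilm Device: pegs inoculated with mid-log culture diluted 1,000-fold in TSB + 0.5% glucose, 24 h 37 °C; washed pegs challenged with 2-fold dilutions 24 h 37 °C; pegs moved to fresh TSBG 24 h; MBEC = lowest concentration leaving no turbidity; 2–6 independent experiments.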

[2] = system: Staphylococcus epidermidis; assay: Antibacterial activity against methicillin-resistant Staphylococcus epidermidis ATCC 35984 assessed as biofilm eradication incubated for 24 hrs by CBD assay; format: functional; method in brief: as §1
Staphylococcus aureus [3] = assay: Antibacterial activity against methicillin-resistant Staphylococcus aureus clinical isolate 2 incubated for 16 to 18 hrs by broth microdilution method; format: functional
[4] = system: Staphylococcus epidermidis; assay: Antibacterial activity against Staphylococcus epidermidis ATCC 12228 incubated for 16 to 18 hrs by broth microdilution method; format: functional
Staphylococcus aureus [5] = assay: Antibacterial activity against methicillin-resistant Staphylococcus aureus BAA-44 incubated for 16 to 18 hrs by broth microdilution method; format: functional
Staphylococcus aureus [6] = assay: Antibacterial activity against methicillin-resistant Staphylococcus aureus BAA-1707 incubated for 16 to 18 hrs by broth microdilution method; format: functional
[7] = system: Staphylococcus epidermidis; assay: Antibacterial activity against methicillin-resistant Staphylococcus epidermidis ATCC 35984 incubated for 16 to 18 hrs by broth microdilution method; format: functional
Enterococcus faecium [8] = assay: Antibacterial activity against vancomycin-resistant Enterococcus faecium ATCC 700221 incubated for 16 to 18 hrs by broth microdilution method; format: functional
[9] = system: Mycobacterium tuberculosis; assay: Antibacterial activity against Mycobacterium tuberculosis H37Ra ATCC 25177 after 7 days by two-fold serial dilution method; format: functional; conditions: H37Ra ATCC 25177, 168 h
HeLa [10] = assay: Cytotoxicity against human HeLa cells after 24 hrs by LDH release assay; format: cell-based
Method in brief: (§2)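 HeLa in DMEM + 10% FBS, 37 °C 5% CO2, at 70–80% confluence treated with 25, 50, 100 µM for 24 h; DMSO vehicle; Triton X-100 2% v/v max-LDH control, medium-only negative; supernatant with LDH reaction mix 30 min room temperature, stopped, absorbance 490 nm.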

HeLa [11] = assay: Cytotoxicity against human HeLa cells assessed as cell death at 50 uM after 24 hrs by LDH release assay; format: cell-based; method in brief: as §2
HeLa [12] = assay: Cytotoxicity against human HeLa cells assessed as induction of cell death at 100 uM after 24 hrs by LDH release assay; format: cell-based; method in brief: as §2
Enterococcus faecium [13] = assay: Antibiofilm activity against […]-resistant Enterococcus faecium ATCC 700221 assessed as biofilm eradication incubated for 24 hrs by CBD assay; format: functional; method in brief: as §1
[14] = Induction of hemolysis in human RBC at 200 uM incubated for 1 hr; format: cell-based, Erythrocyte; conditions: red blood cells, read-out: Activity
Method in brief: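 Human RBCs (EDTA), washed three times in Tris-buffered saline pH 7.2; 2% hRBC with compound at final 200 µM, 1 h 37 °C; supernatant OD405; % hemolysis relative to DMSO (0%) and Triton X (100%).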

[15] = system: Staphylococcus epidermidis; assay: Antibiofilm activity against methicillin-resistant Staphylococcus epidermidis ATCC 35984 assessed as biofilm eradication at 0.1 to 10 uM incubated for 24 hrs by live/dead staining-based fluorescence microscopic analysis; format: functional, organism-based
Method in brief: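 MRSE 35984 mid-log culture diluted 1:1,000, biofilm grown 24 h at 37 °C on glass dish, saline wash, treated in fresh media 0.1, 1, 10 µM for 24 h at 37 °C; DMSO negative control; Live/Dead stain 15 min dark, paraformaldehyde fixed, fluorescence microscopy.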

Staphylococcus aureus [16] = assay: Antibacterial activity against methicillin-resistant Staphylococcus aureus clinical isolate 2 incubated for 16 hrs by broth microdilution method in presence of Cu2+; format: functional; conditions: isolate 2, 16 h
Staphylococcus aureus [17] = assay: Antibacterial activity against methicillin-resistant Staphylococcus aureus clinical isolate 2 incubated for 16 hrs by broth microdilution method; format: functional; conditions: isolate 2, 16 h
[18] = Aqueous solubility of compound in media after 16 hrs; format: physicochemical
[19] = system: Staphylococcus epidermidis; assay: Antibiofilm activity against methicillin-resistant Staphylococcus epidermidis ATCC 35984 assessed as reduction in persister cells level within biofilms MBEC incubated for 24 hrs by CBD assay; format: functional; parameters: scale not given: the % may be the effect or the level left
Method in brief: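 After CBD challenge and recovery, pegs sonicated 30 min in PBS and plated to count viable biofilm cells (CFU/mL) at and below MBEC.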

Question: For `Oc1c(Br)cc(I)c2nc3cc(Cl)c(Cl)cc3nc12`, which MBEC (Staphylococcus aureus [1]) is on record?
Answer: Its MBEC is 9.38 µM.

Question: And the MBC (Staphylococcus aureus [1]; Staphylococcus aureus, isolate 2, 24 h)?
Answer: Its MBC is 3.13 µM (≈ 1.47 µg/mL).

Question: And the MBEC [2]?
Answer: The MBEC was 2.35 µM.

Question: What about the MBC ([2]; Staphylococcus epidermidis, ATCC 35984, 24 h) of the same compound?
Answer: The MBC was 1.56 µM (≈ 0.733 µg/mL).

Question: What about the MIC (Staphylococcus aureus [3]) of the same compound?
Answer: Its MIC is 3.13 µM (≈ 1.47 µg/mL).

Question: What about the MIC [4] of the same compound?
Answer: Its MIC is 0.1 µM (≈ 0.047 µg/mL).

Question: And the MIC (Staphylococcus aureus [5])?
Answer: The MIC was 3.13 µM (≈ 1.47 µg/mL).

Question: And the MIC (Staphylococcus aureus [6])?
Answer: Its MIC is 0.3 µM (≈ 0.141 µg/mL).

Question: And the MIC [7]?
Answer: Its MIC is 3.13 µM (≈ 1.47 µg/mL).

Question: What about the MIC (Enterococcus faecium [8]) of the same compound?
Answer: The MIC was 0.1 µM (≈ 0.047 µg/mL).

Question: And the MIC [9]?
Answer: The MIC was 12.5 µM (≈ 5.87 µg/mL).

Question: What about the IC50 (HeLa [10]) of the same compound?
Answer: Its IC50 is > 50 µM.

Question: And the Activity (HeLa [11])?
Answer: The Activity was “Non-toxic”.

Question: And the Activity (HeLa [12])?
Answer: Its Activity is 70%.

Question: What about the MBEC (Enterococcus faecium [13]) of the same compound?
Answer: Its MBEC is 0.2 µM.

Question: And the MBC (Enterococcus faecium [13]; Enterococcus faecium, ATCC 700221, 24 h)?
Answer: Its MBC is 0.2 µM (≈ 0.094 µg/mL).

Question: What about the hemolysis at 1 h, 200 µM [14] of the same compound?
Answer: The hemolysis at 1 h, 200 µM was 2.7%.

Question: And the Activity [15]?
Answer: Its Activity is “Active”.

Question: And the MIC (Staphylococcus aureus [16])?
Answer: The MIC was 100 µM.

Question: And the MIC (Staphylococcus aureus [17])?
Answer: The MIC was 6.25 µM (≈ 2.94 µg/mL).

Question: And the solubility at 16 h [18]?
Answer: Its solubility at 16 h is 200 µM (≈ 94 µg/mL).

Question: What about the Activity [19] of the same compound?
Answer: Its Activity is >99.99%.
